Screening data deposited in PubChem BioAssay by The Scripps Research Institute Molecular Screening Center.
5-HT1A blocker: human 5-HT1a receptor antagonists, primary screen, cell-based, CHO, Ga15 NFAT-bla reporter; CHO 5-HT1a Ga15 NFAT-bla reporter, antagonist mode; 62,000 compounds, 0.68% hits; inhibition, % at 10 µM; AID 612, 2007; 5-hydroxytryptamine receptor 1A (Homo sapiens), P08908;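 active = inhibition above the mean of all tested compounds plus 3 SD, cut at about 43% in these data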;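 note: receptor stimulated by 5-CT agonist at 100 nM near EC80; beta-lactamase reporter measured by ratiometric fluorescence of a cleavable substrate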
Target sequence (P08908 whole entry, looked up): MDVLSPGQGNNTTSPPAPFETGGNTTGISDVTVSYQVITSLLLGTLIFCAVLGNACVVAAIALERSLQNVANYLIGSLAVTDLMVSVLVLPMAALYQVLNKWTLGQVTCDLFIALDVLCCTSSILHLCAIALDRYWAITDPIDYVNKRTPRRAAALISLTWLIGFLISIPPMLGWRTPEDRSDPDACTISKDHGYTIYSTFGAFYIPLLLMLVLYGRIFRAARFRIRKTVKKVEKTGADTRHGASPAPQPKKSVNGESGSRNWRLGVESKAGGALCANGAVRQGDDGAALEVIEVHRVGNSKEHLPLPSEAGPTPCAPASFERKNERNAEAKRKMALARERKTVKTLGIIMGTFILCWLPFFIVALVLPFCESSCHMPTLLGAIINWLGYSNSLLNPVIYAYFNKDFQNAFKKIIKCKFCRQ
5HT1E ag: 5-HT1E receptor agonists, primary screen, cell-based, HTS. CHO 5-HT1E Ga15 NFAT-bla reporter, FRET; 0% DMSO wells, 100% control agonist wells. activation, % at 6 µM. 65,000 compounds, 0.69% hits;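 active = activation above a set limit, the screen-wide mean activation plus 3 SD, cut at about 8.5% in these data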;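 note: 100% = positive control agonist at 1 µM giving full maximal response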
HTR1E antagonist: 5-HT1E receptor antagonists, primary screen, cell-based, HTS; 5-hydroxytryptamine receptor 1E (Homo sapiens), P28566; CHO 5-HT1E Ga15 NFAT-bla reporter, FRET, antagonist; inhibition, % at 6 µM; 65,000 compounds, 0.99% hits;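 active = inhibition above a set limit, the mean inhibition across every tested compound plus 3 SD, cut at about 29% in these data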;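 note: signal is the 460 over 535 nm emission ratio of beta-lactamase substrate; 0% = agonist plus DMSO wells and 100% = wells without agonist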
S1P3 ag: human S1P3 receptor agonists, primary screen, cell-based, primary and confirmation, NFAT-BLA reporter. 60,000 compounds, 0.1% hits. S1P3 NFAT-BLA reporter cells, agonism, FRET ratio; relative to 1 µM S1P, basal subtracted. activation, % at 4.5 µM;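 active = activation above the screen-wide mean plus 3 SD, cut at about 4.5% in these data, passing the limit was not always enough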
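material = human S1P3 NFAT-BLA reporter CHO cells | schedule = 4 h compound at 37 °C, 2 h substrate at RT | measured by = fluorescent BLA substrate, ex 405 nm, em 460/535 nm ratio | controls = 1 µM S1P reference | replication = primary once, confirmation triplicate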
HTR1A agonist: human 5-HT1a receptor agonists, primary screen, cell-based, CHO, Ga15 NFAT-bla reporter; activation, % at 10 µM; CHO 5-HT1a Ga15 NFAT-bla reporter, FRET ratio; 0% basal, 100% maximal reference agonist; AID 567, 2006; 65,000 compounds, 0.56% hits; 5-hydroxytryptamine receptor 1A (Homo sapiens), P08908;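 active = activation above the screen-wide mean activation plus 3 SD, cut at about 19% in these data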;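 note: 0% = DMSO wells and 100% = 5-CT at EC100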
Numbers without * were called inactive; x = not tested or not shown. Rows were chosen to be rich in hits. Some 2.6% of all compounds tested hit in one or more screens of this group.

SMILES	5-HT1A blocker	5HT1E ag	HTR1E antagonist	S1P3 ag	HTR1A agonist
O=C(OC(C(=O)NC1CCCC1)c1ccccc1F)c1ccco1 (stereo not given)	12	0	-6	0	156*
N#CC12CCCCC1CC1CCCCC1(C#N)N2Cc1cccnc1 (stereo not given)	x	-1	17	-8	-1
COc1ccccc1C(=O)NC(=Nc1nc2ccccc2o1)NC(=O)c1ccccc1OC	x	0	41*	-2	0
CN1CCN(C2=C(Cl)C(=O)N(c3cccc(Cl)c3)C2=O)CC1	2	0	13	-1	-3
CN(C)S(=O)(=O)N1CCN(S(=O)(=O)c2ccc(F)cc2)CC1	0	0	-2	0	-1
CCOC(=O)c1c(CN2CCN(C)CC2)oc2ccc(OC)cc12	-12	0	-10	0	0
CCOC(=O)C1CCCN(c2c(Nc3cccc(C)c3)c(=O)c2=O)C1 (stereo not given)	5	0	-3	0	0
CC(C)(C)N1C(=O)Cc2c1nc(N)c1c(N)nc(N3CCCCC3CO)c(C#N)c21 (stereo not given)	53*	0	34*	0	-1
O=S(=O)(c1ccc(S(=O)(=O)N(Cc2ccc(F)cc2)C2CCCC2)cc1)N1CCCC1	29	-1	31*	-1	1
O=C(CCCN1CCOCC1)c1ccc2c(c1)OCCO2	1	-1	17	0	-4
O=C(NCc1ccc(Cl)cc1)c1noc2c1CCCCC2	13	1	-13	0	1
O=C1CCCc2sccc2N1	-2	-1	13	-1	-1
COc1ccc(OC)c(N=c2oc3cc(O)ccc3cc2C(N)=O)c1	-53	12*	-21	4	39*
CC(C)CSc1nc(N2CCOCC2)c2c(c1C#N)CC(C)(C)SC2	x	-1	29*	-3	-1
CN(C)S(=O)(=O)N1CCC(c2ccc(F)cc2)C(COc2ccc3c(c2)OCO3)C1 (stereo not given)	47*	-1	9	-2	-1
CC(C)/C=C1\CCCCC1N(C)C(=O)NC(C)C (stereo not given)	17	0	-7	0	-7
CC(=O)NCc1ccc(C(=O)CSc2nnc(-c3ccncc3)n2Cc2ccccc2)o1	-2	12*	1	1	0
Cc1ncc(CO)c2c1OC(C)(C)OC2	2	-1	4	-1	27*
NC(=O)CSc1nnc(-c2ccncc2)n1CCc1ccccc1	0	-1	2	0	-3
CC(=O)Nc1ccc(S(=O)(=O)c2ccc(N)cc2)cc1	-8	0	-8	0	-3
Nc1nc2c3ccccc3nc(Cc3ccccc3)n2n1	-11	0	9	0	-1
c1ccc(-c2oc3ncnc(NCCN4CCOCC4)c3c2-c2ccccc2)cc1	9	0	24	-1	1
CCn1c(CNC(=O)c2ccco2)nnc1SCC(=O)Nc1cc(C(F)(F)F)ccc1Cl	5	0	3	0	54*
COn1c(SC2CCCCC2)nc2ccccc2c1=O	x	1	-16	0	0
Cn1c(=O)cc(OCC(=O)NCCCN2CCN(c3ccccc3F)CC2)c2ccccc21	61*	6	2	-1	5
SMILES	5-HT1A blocker	5HT1E ag	HTR1E antagonist	S1P3 ag	HTR1A agonist
COc1cc(C(=O)OCC(=O)Nc2c(F)c(F)c(F)c(F)c2F)cc(OC)c1OC	-7	0	-1	-1	-1
N#CCCn1nc(-c2ccccc2)cc1Nc1ccccc1NC(=O)c1cccs1	10	1	-5	x	-1
Cc1oc(-c2ccc(Cl)cc2)nc1CN1CCCC(C(=O)NCc2ccccn2)C1 (stereo not given)	2	1	-2	0	1
CCCn1c(NC(=O)c2ccccc2)nc2ccccc21	34	0	-10	-2	0
O=C(Nc1ccc(N2CCOCC2)cc1)Nc1ccc2nc(-c3ccco3)c(-c3ccco3)nc2c1	40	0	67*	0	-1
CCNc1oc(COc2cccc(C)c2)nc1C#N	16	0	-3	x	-4
Cc1cccc(N2CCN(C(=O)C3CCCN(S(=O)(=O)c4cccc5cccnc45)C3)CC2)c1C (stereo not given)	6	18*	0	-1	5
CCn1cc(C(=O)OCC(=O)Nc2ccc(S(=O)(=O)N3CCCC3)cc2)c(=O)c2ccc(C)nc21	-18	0	0	0	4
CC(=O)C(Sc1nc(-c2ccco2)nc2c1c(=O)n(C)c(=O)n2C)C(=O)N(C)C (stereo not given)	-11	0	8	0	-2
CCN1C(=O)c2ccccc2S(=O)c2ccc(C(=O)NCCCN3CCCC3=O)cc21 (stereo not given)	9	-1	30*	0	0
CCCN(CCC)C(=O)c1ccc2c(c1)N(Cc1ccccc1)C(=O)CS2=O (stereo not given)	2	1	0	0	0
O=C(O)C1CSCN1S(=O)(=O)c1cccc2nsnc12 (stereo not given)	x	9.7*	-11	-1	-1
CS(=O)c1nc(-c2ccc(Br)cc2)cc(-c2ccccc2)c1C#N (stereo not given)	81*	2	43*	-1	-6
CN1CCN(S(=O)(=O)c2ccc(Sc3nnc(-c4cccs4)n3-c3ccccc3)nc2)CC1	-12	0	-8	0	-1
COc1ccccc1N1CCN(CC(=O)c2ccc3ccn(C(C)=O)c3c2)CC1	15	30*	8	-1	8
Cc1nnc(SCCn2c(N3CCN(c4ccccc4)CC3)nc3c2c(=O)n(C)c(=O)n3C)s1	-7	1	-6	-1	1
N#CC1=C(SCc2ccccc2)NC(=O)CC1c1ccco1 (stereo not given)	-5	0	7	-1	-1
OC1(c2cccc(C(F)(F)F)c2)CCN(c2ncnc3c2[nH]c2ccc(F)cc23)CC1	15	0	35*	-2	0
O=C1c2ccccc2C(Nc2ccc(S(=O)(=O)N3CCCCCC3)cc2)N1Cc1ccco1 (stereo not given)	13	0	5	-1	44*
CC(CN1CCCCC1)OC(=O)c1cc2ccccc2o1 (stereo not given)	-10	2	0	0	46*
CCc1nc(N)c(C#N)c(-c2ccccc2OC)c1C	5	0	-11	2	1
